Compound activity as filed in PubChem BioAssay.
In the library only some 3.5% were active in any assay of this set; here they are far more common.
WT yeast gro inh = growth inhibition of WT yeast, mitochondrial fusion screen; inhibition, % at 10 µM; mitochondrial fusion phenotypic screen, WT strain; AID 1362; actives 2.1% (n = 190,000); in the data active means inhibition above about 58%; tested in S. cerevisiae
MEKK2wt PB1 HTS = raises or lowers MEK5 binding to wildtype human MEKK2 PB1 domain | Q9Y2U5 | bead flow cytometry, Alexa488-MEK5 binding to MEKK2 WT; actives lie on both sides | binding response (% of control), % at 10 µM | actives 1.1% (n = 290,000); in the data active means binding response below about 67% or above about 130%
ABCG2 inh = blocks JC-1 efflux by human ABCG2 transporter. Q9UNQ0. IgMXP3 cells, flow cytometry. inhibition, % at 6.6 µM. actives 0.1% (n = 190,000). AID 1325;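 active means inhibition above 80%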
Target sequence (Q9UNQ0 whole entry, looked up): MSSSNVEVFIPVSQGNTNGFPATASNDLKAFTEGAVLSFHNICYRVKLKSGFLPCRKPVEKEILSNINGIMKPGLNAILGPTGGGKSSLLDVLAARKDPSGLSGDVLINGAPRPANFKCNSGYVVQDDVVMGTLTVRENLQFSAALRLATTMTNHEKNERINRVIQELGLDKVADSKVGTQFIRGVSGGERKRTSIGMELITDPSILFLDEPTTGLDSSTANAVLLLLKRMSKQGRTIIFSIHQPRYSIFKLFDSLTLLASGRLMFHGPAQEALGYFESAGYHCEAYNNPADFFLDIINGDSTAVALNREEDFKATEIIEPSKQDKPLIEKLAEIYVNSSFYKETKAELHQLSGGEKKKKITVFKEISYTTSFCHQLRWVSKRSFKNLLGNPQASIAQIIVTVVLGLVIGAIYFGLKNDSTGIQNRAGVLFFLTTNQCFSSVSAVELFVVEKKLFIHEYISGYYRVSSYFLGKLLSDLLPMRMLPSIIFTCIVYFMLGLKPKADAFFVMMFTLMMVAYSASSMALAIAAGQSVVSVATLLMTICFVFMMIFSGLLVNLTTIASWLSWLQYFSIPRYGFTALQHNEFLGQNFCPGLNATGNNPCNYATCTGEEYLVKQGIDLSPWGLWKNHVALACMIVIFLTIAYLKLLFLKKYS
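Test system: IgMXP3 (ABCG2) plus far-red-tagged CCRF-Adr (ABCB1) cells / Amount: 3 million cells/mL in well / Reagent: JC-1 transporter substrate / Timing: 10 min compound exposure, 25 °C / Signal: flow cytometry, 530 nm JC-1 signal / Read-out: percent efflux inhibition, scaled nicardipine 100% to DMSO 0% / Benchmarks: nicardipine as high control, DMSO as low control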
MEKK3 PB1 HTS = modulators (inhibitors or enhancers) of MEK5 binding to human MEKK3 PB1 domain. bead-based flow cytometry, Alexa488-MEK5 binding to MEKK3; actives lie on both sides; 0 = blocked by unlabeled MEK5, 100 = vehicle. binding response (% of control), % at 10 µM. actives 1.4% (n = 290,000). AID 1529;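 active means binding response more than 3 SD above or below the average of its plate-row segment, actives on both sides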;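 further: Alexa488 bead fluorescence after subtracting the streptavidin-only scavenger bead signal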
MEKK2mut PB1 HTS = signal of MEK5 binding to mutant human MEKK2 PB1 domain; actives 0.35% (n = 290,000); bead flow cytometry, Alexa488-MEK5 binding to MEKK2 mutant; percent response, % at 10 µM; in the data active means percent response above about 24%, passing the limit was not always enough
ABCB1 inh = human ABCB1 inhibition, ABCG2 as counter-screen | CCRF-Adr cells, JC-1 efflux, flow cytometry | inhibition, % at 6.6 µM | P08183 | actives 0.067% (n = 190,000); in the data active means inhibition above about 40%;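 further: higher value means more JC-1 retained so stronger ABCB1 efflux block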
MEKK2wt confirm = raises or lowers MEK5 binding to wildtype human MEKK2, retest; binding response (% of control), % at 10 µM; bead flow cytometry, Alexa488-MEK5 binding to MEKK2 WT; actives lie on both sides; shares compounds with MEKK3 PB1 HTS; actives 2.4% (n = 5,900); in the data active means binding response below about 16% or above about 210%; inactive means in between
MEKK2mut-MEK5 = signal of MEK5 binding to mutant human MEKK2, retest; AID 1893; percent response, % at 10 µM; shares compounds with MEKK3 PB1 HTS; actives 2% (n = 5,900); bead flow cytometry, Alexa488-MEK5 binding to MEKK2 mutant; in the data active means percent response mostly above about 71%, no sharp cut-off; inactive means mostly below about 38%;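 further: higher means compound restores mutant binding toward wildtype level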
MEKK3-MEK5 inh = confirmation of inhibitors of MEK5 binding to human MEKK3 | binding response (% of control), % at 10 µM | AID 1894 | actives 1.8% (n = 5,900) | shares compounds with MEKK3 PB1 HTS | bead flow cytometry, Alexa488-MEK5 binding to MEKK3; active compounds read low;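 active means binding response below 72% of control, or above a set upper limit, though filed actives all read lower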;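 further: lower values mean stronger disruption of MEK5 binding to MEKK3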
Numbers stand for hits; [ ] = remark or other dose.

CN(/N=C/c1ccncc1)c1cnc2ccccc2n1 was read as WT yeast gro inh inactive, MEKK2wt PB1 HTS inactive, ABCG2 inh inactive, MEKK3 PB1 HTS 74.0[inhibitor], MEKK2mut PB1 HTS inactive, ABCB1 inh inactive, MEKK2wt confirm inactive, MEKK2mut-MEK5 inactive and MEKK3-MEK5 inh inactive.
`CC1CN(c2nc(-c3ccccc3)nc3ccccc23)CC(C)O1` (stereo not drawn) gave WT yeast gro inh inactive, MEKK2wt PB1 HTS inactive, ABCG2 inh inactive, MEKK3 PB1 HTS inactive, MEKK2mut PB1 HTS inactive and ABCB1 inh inactive.
For CC(=O)Nc1cccc(/C(C)=N\NC(=O)c2ccc(Cn3nc([N+](=O)[O-])c(Cl)c3C)o2)c1 the results were WT yeast gro inh inactive, MEKK2wt PB1 HTS inactive, ABCG2 inh inactive, MEKK3 PB1 HTS inactive, MEKK2mut PB1 HTS inactive and ABCB1 inh inactive.
`CCN(CC)C(=S)NC(=O)c1ccc(Cl)cc1Cl` gave WT yeast gro inh inactive, MEKK2wt PB1 HTS inactive, ABCG2 inh inactive, MEKK3 PB1 HTS inactive, MEKK2mut PB1 HTS inactive and ABCB1 inh inactive.
For CCNC(=S)N/N=C1\CCCCc2ccccc21 the results were WT yeast gro inh inactive, MEKK2wt PB1 HTS inactive, ABCG2 inh inactive, MEKK3 PB1 HTS inactive, MEKK2mut PB1 HTS inactive and ABCB1 inh inactive.
`CCN(CC)CCNC(=O)c1cc2c(-c3ccc(Cl)cc3)nn(C)c2s1` gave WT yeast gro inh inactive, MEKK2wt PB1 HTS 191.0, ABCG2 inh inactive, MEKK3 PB1 HTS inactive, MEKK2mut PB1 HTS inactive, ABCB1 inh inactive, MEKK2wt confirm inactive, MEKK2mut-MEK5 inactive and MEKK3-MEK5 inh inactive.
Screening CN1CCn2c1nc(N1CCOCC1)nc2=O returned WT yeast gro inh inactive, MEKK2wt PB1 HTS inactive, ABCG2 inh inactive, MEKK3 PB1 HTS inactive, MEKK2mut PB1 HTS inactive and ABCB1 inh inactive.
For COc1ccccc1C(=O)NNC(=O)c1ccc(NC(=O)C(C)C)cc1 the results were WT yeast gro inh inactive, MEKK2wt PB1 HTS inactive, ABCG2 inh inactive, MEKK3 PB1 HTS inactive, MEKK2mut PB1 HTS inactive and ABCB1 inh inactive.
Screening Cc1cccc(C)c1NC(=S)N(Cc1ccco1)C1CCN(C(C)C)CC1 returned WT yeast gro inh inactive, MEKK2wt PB1 HTS inactive, ABCG2 inh inactive, MEKK3 PB1 HTS 128, MEKK2mut PB1 HTS inactive, ABCB1 inh inactive, MEKK2wt confirm inactive, MEKK2mut-MEK5 inactive and MEKK3-MEK5 inh inactive.
`O=C(O)C1Nc2ccc(C(F)(F)F)cc2C2OCCC12` (stereo not drawn) gave MEKK2wt PB1 HTS inactive, MEKK3 PB1 HTS 78[inhibitor], MEKK2mut PB1 HTS inactive, MEKK2wt confirm inactive, MEKK2mut-MEK5 inactive and MEKK3-MEK5 inh inactive.
`CCCn1cc(SCC(=O)NC2CCCC2)c2ccccc21` gave MEKK2wt PB1 HTS inactive, MEKK3 PB1 HTS inactive and MEKK2mut PB1 HTS inactive.
Screening CCCn1c(O)c(N=Nc2ccc3ccccc3n2)c2ccccc21 returned WT yeast gro inh inactive, MEKK2wt PB1 HTS inactive, ABCG2 inh inactive, MEKK3 PB1 HTS inactive, MEKK2mut PB1 HTS inactive and ABCB1 inh inactive.
For Cc1cc(NC(=O)CSc2nnc(N)s2)c([N+](=O)[O-])cc1C the results were WT yeast gro inh inactive, MEKK2wt PB1 HTS inactive, ABCG2 inh inactive, MEKK3 PB1 HTS 65[inhibitor], MEKK2mut PB1 HTS inactive, ABCB1 inh inactive, MEKK2wt confirm inactive, MEKK2mut-MEK5 inactive and MEKK3-MEK5 inh inactive.
For CCC(C)NC(=O)C1CCC(CNS(=O)(=O)c2ccc3c(c2)N(C(C)=O)CCO3)CC1 (stereo not drawn) the results were MEKK2wt PB1 HTS inactive, MEKK3 PB1 HTS inactive and MEKK2mut PB1 HTS inactive.
`CCOc1ccc(S(=O)(=O)N2CCC(C(=O)NC3CCCC3)CC2)cc1` gave MEKK2wt PB1 HTS inactive, MEKK3 PB1 HTS inactive and MEKK2mut PB1 HTS inactive.
`CN(CCCN1c2ccccc2CCc2ccccc21)CC(=O)c1ccc(Cl)cc1` gave MEKK2wt PB1 HTS 165, MEKK3 PB1 HTS inactive, MEKK2mut PB1 HTS inactive, MEKK2wt confirm inactive, MEKK2mut-MEK5 inactive and MEKK3-MEK5 inh inactive.
For CC(=O)N/N=C(\N)c1nonc1N the results were MEKK2wt PB1 HTS inactive, MEKK3 PB1 HTS inactive and MEKK2mut PB1 HTS inactive.
For COc1cccc(NC(=O)CSc2nc3c(sc4ccccc43)c(=O)n2CCN(C)C)c1 the results were WT yeast gro inh inactive, MEKK2wt PB1 HTS 147.0, ABCG2 inh inactive, MEKK3 PB1 HTS inactive, MEKK2mut PB1 HTS inactive, ABCB1 inh inactive, MEKK2wt confirm inactive, MEKK2mut-MEK5 inactive and MEKK3-MEK5 inh inactive.
For CCN1CCc2nc(NC(=O)C(c3ccccc3)c3ccccc3)sc2C1 the results were WT yeast gro inh inactive, MEKK2wt PB1 HTS inactive, ABCG2 inh inactive, MEKK3 PB1 HTS inactive, MEKK2mut PB1 HTS inactive and ABCB1 inh inactive.
`COc1ccc(C2CC(c3ccccc3)=NN2S(=O)(=O)c2ccccc2)cc1` (stereo not drawn) gave MEKK2wt PB1 HTS inactive, MEKK3 PB1 HTS 20.0[inhibitor], MEKK2mut PB1 HTS inactive, MEKK2wt confirm inactive, MEKK2mut-MEK5 inactive and MEKK3-MEK5 inh inactive.
Cc1ccc(C(=O)Oc2cccc(-n3cnnn3)c2)cc1 was read as WT yeast gro inh inactive, MEKK2wt PB1 HTS inactive, ABCG2 inh inactive, MEKK3 PB1 HTS inactive, MEKK2mut PB1 HTS inactive and ABCB1 inh inactive.
`CSc1nc2ccccc2n1Cc1cccc([N+](=O)[O-])c1` gave WT yeast gro inh inactive, MEKK2wt PB1 HTS inactive, ABCG2 inh inactive, MEKK3 PB1 HTS 152, MEKK2mut PB1 HTS inactive, ABCB1 inh inactive, MEKK2wt confirm inactive, MEKK2mut-MEK5 inactive and MEKK3-MEK5 inh inactive.
Screening CCc1cc2c3c(c(=O)oc2cc1O)CCCC3 returned MEKK2wt PB1 HTS inactive, ABCG2 inh inactive, MEKK3 PB1 HTS inactive, MEKK2mut PB1 HTS inactive and ABCB1 inh inactive.
For N#Cc1ccc(NC(=O)CNc2cc(S(=O)(=O)N3CCOCC3)ccc2NCC2CCCO2)cc1 (stereo not drawn) the results were WT yeast gro inh inactive, MEKK2wt PB1 HTS 7.0[inhibitor], ABCG2 inh inactive, MEKK3 PB1 HTS 5.0[inhibitor], MEKK2mut PB1 HTS inactive, ABCB1 inh inactive, MEKK2wt confirm inactive, MEKK2mut-MEK5 inactive and MEKK3-MEK5 inh inactive.
